Measurements from ChEMBL document CHEMBL1123542, “Alpha-adrenoreceptor reagents. 4. Resolution of some potent selective prejunctional alpha 2-adrenoreceptor antagonists” (J Med Chem, 1986).

Tests used:
Rattus norvegicus = assay: Compound was evaluated in vivo for the reversal of maximal inhibitory effect of clonidine at 100 ug/kg(iv) in pithed rat vas deferens preparation; assay type: functional
[1] = target: T1, Adrenergic receptor alpha-1 (Rattus norvegicus, UniProt P15823+P23944+P43140); assay: Displacement of [3H]prazosin from alpha-1 adrenergic receptor from rat brain cerebral cortex; assay type: tissue-based
T1 sequence (P15823 whole entry): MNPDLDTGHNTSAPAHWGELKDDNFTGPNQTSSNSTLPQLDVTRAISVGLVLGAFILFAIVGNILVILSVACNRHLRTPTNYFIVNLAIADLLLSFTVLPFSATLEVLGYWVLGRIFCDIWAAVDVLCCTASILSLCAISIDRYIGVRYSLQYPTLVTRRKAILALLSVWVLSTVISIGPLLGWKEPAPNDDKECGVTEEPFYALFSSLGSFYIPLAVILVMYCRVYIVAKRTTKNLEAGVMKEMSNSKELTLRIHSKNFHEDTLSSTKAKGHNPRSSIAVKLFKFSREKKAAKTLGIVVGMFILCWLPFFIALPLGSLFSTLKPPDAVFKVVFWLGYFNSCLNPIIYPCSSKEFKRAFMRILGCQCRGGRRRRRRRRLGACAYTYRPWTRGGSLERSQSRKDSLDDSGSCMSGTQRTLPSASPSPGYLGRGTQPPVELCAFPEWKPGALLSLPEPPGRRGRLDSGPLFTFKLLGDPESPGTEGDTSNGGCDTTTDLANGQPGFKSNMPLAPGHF
T1 sequence (P23944 whole entry): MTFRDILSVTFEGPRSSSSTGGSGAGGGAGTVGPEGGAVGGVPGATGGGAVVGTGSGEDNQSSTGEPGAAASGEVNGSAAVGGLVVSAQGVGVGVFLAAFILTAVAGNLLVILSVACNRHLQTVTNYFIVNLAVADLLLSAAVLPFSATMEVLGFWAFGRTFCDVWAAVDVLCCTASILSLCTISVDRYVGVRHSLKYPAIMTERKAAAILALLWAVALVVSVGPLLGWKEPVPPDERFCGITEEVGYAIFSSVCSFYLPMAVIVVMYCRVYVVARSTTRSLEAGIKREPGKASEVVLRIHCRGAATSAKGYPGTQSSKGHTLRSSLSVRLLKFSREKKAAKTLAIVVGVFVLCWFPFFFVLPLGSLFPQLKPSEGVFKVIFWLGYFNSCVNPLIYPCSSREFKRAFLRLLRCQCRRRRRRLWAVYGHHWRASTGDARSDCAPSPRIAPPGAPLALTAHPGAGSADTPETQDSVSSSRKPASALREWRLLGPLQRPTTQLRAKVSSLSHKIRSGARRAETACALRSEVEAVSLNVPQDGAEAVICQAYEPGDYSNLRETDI
T1 sequence (P43140 whole entry): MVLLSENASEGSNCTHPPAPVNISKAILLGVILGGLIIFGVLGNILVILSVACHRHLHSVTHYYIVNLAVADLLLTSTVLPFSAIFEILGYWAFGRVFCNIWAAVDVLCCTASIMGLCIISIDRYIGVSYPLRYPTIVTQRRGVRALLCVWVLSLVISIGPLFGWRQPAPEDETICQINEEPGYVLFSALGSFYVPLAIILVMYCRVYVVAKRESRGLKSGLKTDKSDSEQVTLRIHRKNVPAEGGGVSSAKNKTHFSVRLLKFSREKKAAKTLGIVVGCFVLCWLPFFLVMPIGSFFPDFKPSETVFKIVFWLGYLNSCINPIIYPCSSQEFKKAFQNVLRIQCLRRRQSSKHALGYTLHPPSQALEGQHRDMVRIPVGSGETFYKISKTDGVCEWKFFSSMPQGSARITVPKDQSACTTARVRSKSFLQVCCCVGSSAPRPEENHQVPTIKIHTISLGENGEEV
Method in brief: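 Rat cerebral cortical membranes. Ki (nM) from displacement of saturable [3H]prazosin binding at α1 sites.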

[2] = target: T2, Adrenergic receptor alpha-2 (Rattus norvegicus, UniProt P22086+P19328+P22909); assay: Displacement of [3H]idazoxan from alpha-2 adrenergic receptor from rat brain cerebral cortex.; assay type: tissue-based
T2 sequence (P22086 whole entry): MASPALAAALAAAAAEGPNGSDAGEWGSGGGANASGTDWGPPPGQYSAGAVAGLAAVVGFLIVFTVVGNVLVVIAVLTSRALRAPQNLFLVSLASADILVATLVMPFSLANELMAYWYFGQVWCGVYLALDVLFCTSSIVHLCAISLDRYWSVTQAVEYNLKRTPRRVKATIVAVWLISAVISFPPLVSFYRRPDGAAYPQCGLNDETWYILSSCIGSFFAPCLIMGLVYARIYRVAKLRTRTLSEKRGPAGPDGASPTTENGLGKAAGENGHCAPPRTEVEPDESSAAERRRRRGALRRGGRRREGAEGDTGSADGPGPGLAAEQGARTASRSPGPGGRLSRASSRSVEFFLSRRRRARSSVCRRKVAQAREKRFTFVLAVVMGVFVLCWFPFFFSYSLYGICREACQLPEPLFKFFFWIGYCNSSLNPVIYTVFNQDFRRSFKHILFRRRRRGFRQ
T2 sequence (P19328 whole entry): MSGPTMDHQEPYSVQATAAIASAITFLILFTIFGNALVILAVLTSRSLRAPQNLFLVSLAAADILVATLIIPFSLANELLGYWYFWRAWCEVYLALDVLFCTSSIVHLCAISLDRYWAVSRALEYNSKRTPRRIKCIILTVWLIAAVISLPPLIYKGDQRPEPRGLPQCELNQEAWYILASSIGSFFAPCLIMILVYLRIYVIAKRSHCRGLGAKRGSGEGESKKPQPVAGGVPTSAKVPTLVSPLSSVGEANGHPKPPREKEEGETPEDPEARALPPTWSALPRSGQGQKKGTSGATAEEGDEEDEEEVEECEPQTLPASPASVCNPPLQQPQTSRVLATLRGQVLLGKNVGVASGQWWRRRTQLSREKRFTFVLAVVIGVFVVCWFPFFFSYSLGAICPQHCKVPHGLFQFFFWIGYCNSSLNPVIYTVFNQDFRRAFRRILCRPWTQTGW
T2 sequence (P22909 whole entry): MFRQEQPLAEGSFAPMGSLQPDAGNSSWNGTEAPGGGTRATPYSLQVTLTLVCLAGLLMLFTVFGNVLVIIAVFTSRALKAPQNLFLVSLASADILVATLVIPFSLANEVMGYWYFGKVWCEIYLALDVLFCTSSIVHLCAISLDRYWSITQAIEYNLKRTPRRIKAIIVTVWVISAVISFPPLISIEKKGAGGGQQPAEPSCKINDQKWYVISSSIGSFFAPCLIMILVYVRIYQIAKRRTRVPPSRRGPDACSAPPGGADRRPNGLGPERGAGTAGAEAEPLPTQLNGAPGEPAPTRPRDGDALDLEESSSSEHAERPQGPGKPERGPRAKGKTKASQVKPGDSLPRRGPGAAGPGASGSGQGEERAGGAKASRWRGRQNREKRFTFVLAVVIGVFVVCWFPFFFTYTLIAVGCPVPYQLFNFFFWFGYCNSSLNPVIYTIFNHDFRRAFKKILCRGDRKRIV
Method in brief: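 Rat cerebral cortical membranes. Ki (nM) from displacement of saturable [3H]idazoxan binding at α2 sites.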

[3] = test system: Alpha-1 adrenergic receptor (Rattus norvegicus); assay: Compound was evaluated for its ability to antagonise the inhibitory activity of phenylephrine, relative to idazoxan at postjunctional alpha-1 adrenergic receptor in rat anococcygeus.
[4] = test system: Alpha-2 adrenergic receptor (Rattus norvegicus); assay: Compound was evaluated for its ability to antagonise the inhibitory activity of clonidine, relative to idazoxan at prejunctional alpha-2 adrenergic receptor in rat vas deferens.
[5] = target: T3, Adrenergic receptor alpha-1 (Rattus norvegicus) (UniProt P15823+P23944+P43140); assay: Compound was evaluated for the antagonist potency at postjunctional alpha-1 adrenergic receptor in pithed rat diastolic bp test; assay type: functional
Method in brief: (§1)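 Pithed rats; iv dose (μg/kg) giving a 2-fold shift (DR2) of the cirazoline dose-response curve on diastolic blood pressure. Separate groups, n = 6 minimum.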

[6] = target: T4, Adenosine receptor A1 (Rattus norvegicus) (UniProt P25099); assay: Compound was evaluated for its ability to antagonise the inhibitory activity of phenylephrine, relative to idazoxan at postjunctional alpha-1 adrenergic receptor in rat anococcygeus; assay type: functional
T4 sequence (whole entry): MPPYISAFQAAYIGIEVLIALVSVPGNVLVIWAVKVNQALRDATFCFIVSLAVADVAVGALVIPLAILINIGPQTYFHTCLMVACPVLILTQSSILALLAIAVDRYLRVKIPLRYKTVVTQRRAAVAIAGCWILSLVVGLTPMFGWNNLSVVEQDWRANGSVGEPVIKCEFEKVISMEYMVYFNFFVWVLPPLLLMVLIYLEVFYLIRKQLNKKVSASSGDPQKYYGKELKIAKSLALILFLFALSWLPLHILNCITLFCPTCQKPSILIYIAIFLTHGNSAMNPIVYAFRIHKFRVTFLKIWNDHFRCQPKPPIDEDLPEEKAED

[7] = target: T3, Adrenergic receptor alpha-1 (Rattus norvegicus); assay: Compound was evaluated for the antagonist potency at postjunctional alpha-1 adrenergic receptor in pithed rat diastolic bp test,; assay type: functional; method in brief: as §1
[8] = target: Adenosine A2 receptor (Rattus norvegicus) (UniProt P29276+P30543); assay: Compound was evaluated for its ability to antagonise the inhibitory activity of clonidine, relative to idazoxan at prejunctional alpha-2 adrenergic receptor in rat vas deferens; assay type: functional, tissue-based

Row | SMILES | AD50 (Rattus norvegicus) [mg/kg] | Ki [1] [nM] | Ki [2] [nM] | also measured
1 | COC1(C2=NCCN2)COc2ccccc2O1 (single isomer, unassigned; (+)) [listing 1 of 2 here] | 0.00225 | 27 | 0.36 | –
2 | C=C(C)C1(C2=NCCN2)COc2ccccc2O1 (single isomer, unassigned; (+)) [listing 1 of 2 here] | >14.444 | 46439 | 8734 | –
3 | CC1(C2=NCCN2)COc2ccccc2O1 (single isomer, unassigned; (+)) [listing 1 of 2 here] | 0.0258 | 285 | 2.4 | –
4 | C=C(C)C1(C2=NCCN2)COc2ccccc2O1 (single isomer, unassigned; (+)) [listing 2 of 2 here] | – | – | – | Antagonist potency [3]: 0.03; Antagonist potency [4]: 0.0003
5 | CC1(C2=NCCN2)COc2ccccc2O1 (single isomer, unassigned; (+)) [listing 2 of 2 here] | – | – | – | Antagonist potency [3]: 0.09; Antagonist potency [4]: 1.3
6 | COC1(C2=NCCN2)COc2ccccc2O1 (single isomer, unassigned; (+)) [listing 2 of 2 here] | – | – | – | Antagonist potency [5]: 58.9
7 | COC1(C2=NCCN2)COc2ccccc2O1 (single isomer, unassigned; (-)) [listing 1 of 2 here] | 0.786 | 6763 | 256 | –
8 | CC1(C2=NCCN2)COc2ccccc2O1 (single isomer, unassigned; (-)) [listing 1 of 2 here] | 2.567 | 13329 | 487 | –
9 | CC1(C2=NCCN2)COc2ccccc2O1 (single isomer, unassigned; (-)) [listing 2 of 2 here] | – | – | – | Antagonist potency [6]: < 0.023; Antagonist potency [4]: 0.005
10 | COC1(C2=NCCN2)COc2ccccc2O1 (single isomer, unassigned; (-)) [listing 2 of 2 here] | – | – | – | Antagonist potency [7]: 12800
11 | COC1(C2=NCCN2)COc2ccccc2O1 (stereo in doubt; 4) [listing 1 of 2 here] | 0.00268 | 66 | 0.8 | –
12 | COC1(C2=NCCN2)COc2ccccc2O1 (stereo in doubt; 4) [listing 2 of 2 here] | – | – | – | Antagonist potency [5]: 176
13 | CC1(C2=NCCN2)COc2ccccc2O1 (stereo in doubt; 7) [listing 1 of 2 here] | 0.0527 | 449 | 4.4 | –
14 | CC1(C2=NCCN2)COc2ccccc2O1 (stereo in doubt; 7) [listing 2 of 2 here] | – | – | – | Antagonist potency [3]: 0.28; Antagonist potency [8]: 0.67
15 | C=C(C)C1(C2=NCCN2)COc2ccccc2O1 (stereo in doubt; 10) [listing 1 of 2 here] | 0.0712 | 1794 | 16.3 | –
16 | C=C(C)C1(C2=NCCN2)COc2ccccc2O1 (stereo in doubt; 10) [listing 2 of 2 here] | – | – | – | Antagonist potency [3]: 0.07; Antagonist potency [4]: 0.4
17 | C=C(C)C1(C2=NCCN2)COc2ccccc2O1 (stereo in doubt; 12) [listing 1 of 2 here] | 0.0539 | 1473 | 8 | –
18 | C=C(C)C1(C2=NCCN2)COc2ccccc2O1 (stereo in doubt; 12) [listing 2 of 2 here] | – | – | – | Antagonist potency [3]: 0.6; Antagonist potency [4]: 0.8
